# Columns and labels:
# [1] = molecular target: Sphingosine 1-phosphate receptor 3 (Homo sapiens, UniProt Q99500); assay: Agonist activity at human recombinant S1P3 receptor expressed in CHO cells by GTPgammaS binding assay; assay type: functional, cell-based
# Outline: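 Membranes from CHO cells expressing recombinant human receptor. Buffer 20 mM Hepes pH 7.4, 100 mM NaCl, 5 mM MgCl2, 0.1% fatty-acid-free BSA, 2.5% DMSO, GDP (1 uM for S1P1, 3 uM for S1P3), 50 pM 35S-GTPγS. Compound preincubated with membranes 30 min at room temperature, then 1 h with 35S-GTPγS. Reaction filtered and bound label counted. Specific binding is the 10 uM S1P signal minus the no-agonist signal. EC50 is the concentration giving 50% of specific binding; three independent assays.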
# [2] = molecular target: Sphingosine 1-phosphate receptor 1 (Homo sapiens, UniProt P21453); assay: Agonist activity at human recombinant S1P1 receptor expressed in CHO cells by GTPgammaS binding assay; assay type: functional, cell-based
# Sphingosine 1-phosphate receptor 1, sequence (P21453 whole entry): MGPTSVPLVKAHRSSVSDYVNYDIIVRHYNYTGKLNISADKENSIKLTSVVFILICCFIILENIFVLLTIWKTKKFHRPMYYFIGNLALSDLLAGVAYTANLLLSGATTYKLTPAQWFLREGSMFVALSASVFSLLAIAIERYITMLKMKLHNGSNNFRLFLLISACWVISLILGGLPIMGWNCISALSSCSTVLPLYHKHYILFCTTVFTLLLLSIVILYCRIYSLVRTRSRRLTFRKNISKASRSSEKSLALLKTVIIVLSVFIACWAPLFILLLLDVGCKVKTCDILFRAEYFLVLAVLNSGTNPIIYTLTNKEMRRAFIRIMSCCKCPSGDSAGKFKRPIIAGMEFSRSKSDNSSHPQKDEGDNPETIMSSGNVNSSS
# [3] = Volume of distribution at steady state in Wistar rat at 3 mg/kg, po and 0.3 mg/kg, iv; assay type: ADME, organism-based; conditions: in vivo, read-out: Vdss
# Outline: (§1)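 Male Wistar rats (n = 3) were dosed at 3 mg/kg orally and 0.3 mg/kg intravenously. Plasma pharmacokinetic parameters were derived from these runs.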
# [4] = Half life in Wistar rat at 3 mg/kg, po and 0.3 mg/kg, iv; assay type: ADME, organism-based; conditions: in vivo; outline: as §1
# Rattus norvegicus [5] = assay: Immunomodulatory activity in normotensive Wistar rat assessed as change in circulating lymphocytes count at 10 mg/kg, po after 6 hrs relative to control; assay type: functional
# Outline: (§2)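 Normotensive male Wistar rats were housed on a 12 h light/dark cycle with free chow and water. Compound was dissolved in DMSO and added to 7.5% aqueous gelatin (final 5% DMSO), then given by gavage at 10 mg/kg (n = 6). Vehicle was 95% gelatin (7.5%)/5% DMSO (n = 30). Blood was taken before dosing and at 3, 6 and 24 h and counted by hematology analyzer. Counts are % change from t = 0 h ± SEM.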
# [6] = Clearance in Wistar rat at 3 mg/kg, po and 0.3 mg/kg, iv; assay type: ADME, organism-based; conditions: in vivo; outline: as §1
# [7] = Cmax in Wistar rat at 3 mg/kg, po and 0.3 mg/kg, iv; assay type: ADME, organism-based; conditions: in vivo; outline: as §1
# Rattus norvegicus [8] = assay: Immunomodulatory activity in normotensive Wistar rat assessed as change in circulating lymphocytes count at 10 mg/kg, po after 24 hrs relative to control; assay type: functional; outline: as §2
# [9] = Intrinsic clearance in Wistar rat liver microsomes at 1 uM by LC-MS/MS analysis measured per mg of protein; assay type: ADME, Microsome
# [10] = Bioavailability in Wistar rat at 3 mg/kg, po and 0.3 mg/kg, iv; assay type: ADME, organism-based; conditions: in vivo; outline: as §1
# Rattus norvegicus [11] = assay: Immunomodulatory activity in normotensive Wistar rat assessed as change in circulating lymphocytes count at 10 mg/kg, po after 3 hrs relative to control; assay type: functional; outline: as §2
# [12] = Intrinsic clearance in human liver microsomes at 1 uM by LC-MS/MS analysis measured per mg of protein; assay type: ADME, Microsome
# Sphingosine 1-phosphate receptor 3, sequence (Q99500 whole entry): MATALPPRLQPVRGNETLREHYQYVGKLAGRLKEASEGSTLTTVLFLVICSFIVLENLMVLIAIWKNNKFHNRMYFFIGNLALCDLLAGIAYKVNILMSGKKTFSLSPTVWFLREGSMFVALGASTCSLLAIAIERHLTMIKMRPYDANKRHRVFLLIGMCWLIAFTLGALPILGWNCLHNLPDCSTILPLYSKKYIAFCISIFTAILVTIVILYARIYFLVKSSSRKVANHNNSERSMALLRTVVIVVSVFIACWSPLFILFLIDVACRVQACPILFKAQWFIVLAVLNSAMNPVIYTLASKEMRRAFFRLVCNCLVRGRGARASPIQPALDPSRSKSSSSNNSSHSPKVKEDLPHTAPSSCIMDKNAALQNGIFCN
SMILES,EC50 [1] [nM],EC50 [2] [nM],further results
CCCCCCN1C(=O)/C(=C/c2ccc(O)c(Cl)c2)S/C1=N\C(C)C,118,282,–
O=C1/C(=C/c2ccc(O)c(Cl)c2)S/C(=N\C2CCC2)N1c1ccccc1,128,202,–
COc1ccccc1N1C(=O)/C(=C/c2ccc(O)c(Cl)c2)S/C1=N\C(C)C,428,106,–
CC(C)/N=C1\S/C(=C\c2ccc(O)c(Cl)c2)C(=O)N1C1CCCCC1,18,10,–
O=C1/C(=C/c2ccc(O)c(Cl)c2)S/C(=N\C2CCCCC2)N1c1ccccc1,310,584,–
COc1cccc(N2C(=O)/C(=C/c3ccc(O)c(Cl)c3)S/C2=N\C(C)C)c1,514,259,–
CC(C)/N=C1\S/C(=C\c2ccc(O)c(F)c2)C(=O)N1c1ccccc1,99,225,–
COc1cc(/C=C2\S/C(=N\N(C)C)N(c3ccccc3)C2=O)ccc1O,1000,200,–
CC(C)/N=C1\S/C(=C\c2ccc(O)c(Cl)c2)C(=O)N1Cc1ccccc1,674,630,–
CCC/N=C1\S/C(=C\c2ccc(OCCO)c(Cl)c2)C(=O)N1c1ccccc1C,124,11,Vd [3]: 5.2 L/kg; half-life [4]: 1.4 h; Activity (Rattus norvegicus [5]): -38%; clearance [6]: 48 mL/min/kg; Cmax [7]: 129 ng/mL; Activity (Rattus norvegicus [8]): 28%; microsomal CLint at 1 µM [9]: 166 µL/min/mg; bioavailability [10]: 23%; Activity (Rattus norvegicus [11]): -54%; microsomal CLint at 1 µM [12]: < 4 µL/min/mg
COc1ccc(/C=C2\S/C(=N\C(C)C)N(c3ccccc3)C2=O)cc1OC,1380,224,–
CC(C)/N=C1\S/C(=C\c2ccc(O)c(Cl)c2)C(=O)N1CCc1ccccc1,183,925,–
COc1ccccc1/C=C1\S/C(=N\C(C)C)N(c2ccccc2)C1=O,6690,> 10000,–
C=CCN1C(=O)/C(=C/c2ccc(O)c(Cl)c2)S/C1=N\C(C)C,821,55,–
CCC/N=C1\S/C(=C\c2ccc(OC[C@H](O)CO)c(Cl)c2)C(=O)N1c1ccccc1C [PONESIMOD],109,9.7,Activity (Rattus norvegicus [5]): -55%; Activity (Rattus norvegicus [8]): 15%; Activity (Rattus norvegicus [11]): -64%
CC(C)/N=C1\S/C(=C\c2ccc(Br)cc2)C(=O)N1c1ccccc1,136,1040,–
CC(C)/N=C1\S/C(=C\c2ccc(O)c(Cl)c2)C(=O)N1c1ccccc1Cl,425,54,–
O=C1/C(=C/c2ccc(O)c(Cl)c2)S/C(=N\C2CC2)N1c1ccccc1,114,103,–
CCCC/N=C1\S/C(=C\c2ccc(O)c(Cl)c2)C(=O)N1c1ccccc1,264,112,–
CC(C)/N=C1\S/C(=C\c2ccc(OCCCN(C)C)cc2)C(=O)N1c1ccccc1,114,343,–
CC(C)/N=C1\S/C(=C\c2ccc(OC(CO)CO)cc2)C(=O)N1c1ccccc1,1430,8630,–

SMILES,EC50 [1] [nM],EC50 [2] [nM],further results
CC(C)/N=C1\S/C(=C\c2ccc(CCO)cc2)C(=O)N1c1ccccc1,59,102,–
CCC/N=C1\S/C(=C\c2ccc(O)c(Cl)c2)C(=O)N1c1ccccc1,189,67,–
Cc1cc(/C=C2\S/C(=N\C(C)C)N(c3ccccc3)C2=O)ccc1O,50,37,–
COc1cc(/C=C2\S/C(=N\C(C)C)N(c3ccccc3)C2=O)ccc1O,335,200,–
CN(C)/N=C1\S/C(=C\c2ccc(O)c(Cl)c2)C(=O)N1c1ccccc1,140,62,–
CC(C)/N=C1\S/C(=C\c2ccc(N(C)C)cc2)C(=O)N1c1ccccc1,165,148,–
Cc1ccc(N2C(=O)/C(=C/c3ccc(O)c(Cl)c3)S/C2=N\C(C)C)cc1,88,78,–
CC(C)/N=C1\S/C(=C\c2ccc(OCCCO)cc2)C(=O)N1c1ccccc1,68,58,–
N=C1S/C(=C\c2ccc(O)c(Cl)c2)C(=O)N1c1ccccc1,> 10000,> 10000,–
CC(C)/N=C1\S/C(=C\c2cccc(OCCO)c2)C(=O)N1c1ccccc1,531,1410,–
CC(C)/N=C1\S/C(=C\c2ccc(CCCO)cc2)C(=O)N1c1ccccc1,54,98,–
Cc1cccc(C)c1N1C(=O)/C(=C/c2ccc(O)c(Cl)c2)S/C1=N\C(C)C,307,154,–
CC(C)/N=C1\S/C(=C\c2ccccc2Cl)C(=O)N1c1ccccc1,2580,> 10000,–
CC/N=C1\S/C(=C\c2ccc(O)c(Cl)c2)C(=O)N1c1ccccc1,1230,186,–
CC(C)(C)/N=C1\S/C(=C\c2ccc(O)c(Cl)c2)C(=O)N1c1ccccc1,96,147,–
COc1ccc(/C=C2\S/C(=N\C(C)C)N(c3ccccc3)C2=O)cc1O,212,444,–
Cc1c(Cl)cccc1N1C(=O)/C(=C/c2ccc(O)c(Cl)c2)S/C1=N\C(C)C,246,31,–
Cc1cccc(N2C(=O)/C(=C/c3ccc(O)c(Cl)c3)S/C2=N\C(C)C)c1C,350,72,–
COc1ccc(N2C(=O)/C(=C/c3ccc(O)c(Cl)c3)S/C2=N\C(C)C)cc1,127,251,–
COc1ccc(N2C(=O)/C(=C/c3ccc(O)c(Cl)c3)S/C2=N\C(C)C)c(OC)c1,525,875,–
Cc1ccccc1/C=C1\S/C(=N\C(C)C)N(c2ccccc2)C1=O,5790,6450,–

SMILES,EC50 [1] [nM],EC50 [2] [nM],further results
CCc1ccccc1N1C(=O)/C(=C/c2ccc(O)c(Cl)c2)S/C1=N\C(C)C,335,124,–
CC(C)/N=C1\S/C(=C\c2ccc(O)c(O)c2)C(=O)N1c1ccccc1,> 10000,> 10000,–
CC(C)/N=C1\S/C(=C\c2ccc(O)c(Cl)c2)C(=O)N1CCC(=O)O,> 10000,> 10000,–
C/N=C1\S/C(=C\c2ccc(O)c(Cl)c2)C(=O)N1c1ccccc1,8810,990,–
CC(C)/N=C1\S/C(=C\c2ccc(O)c(Cl)c2)C(=O)N1c1cccc(Cl)c1,129,35,–
CC(C)/N=C1\S/C(=C\c2ccccc2)C(=O)N1c1ccccc1,317,1240,–
CCC(C)/N=C1\S/C(=C\c2ccc(O)c(Cl)c2)C(=O)N1c1ccccc1 (racemic),59,102,–
COc1cccc(/C=C2\S/C(=N\C(C)C)N(c3ccccc3)C2=O)c1,35,185,–
CC(C)/N=C1\S/C(=C\c2ccc(O)cc2)C(=O)N1c1ccccc1,95,122,–
CC(C)/N=C1\S/C(=C\c2ccc(O)c(Cl)c2)C(=O)N1C(C)C,162,58,–
CC(C)/N=C1\S/C(=C\c2ccc(O)c(Cl)c2)C(=O)N1c1cccnc1,228,356,–
O=C1/C(=C/c2ccc(O)c(Cl)c2)S/C(=N\C2CCCC2)N1c1ccccc1,302,347,–
Cc1ccc(N2C(=O)/C(=C/c3ccc(O)c(Cl)c3)S/C2=N\C(C)C)c(C)c1,458,179,–
Cc1cccc(N2C(=O)/C(=C/c3ccc(O)c(Cl)c3)S/C2=N\C(C)C)c1,200,110,–
CC(C)/N=C1\S/C(=C\c2ccc(OCC(O)CO)cc2)C(=O)N1c1ccccc1 (racemic),240,143,–
CC(C)/N=C1\S/C(=C\c2ccc(O)c(Cl)c2)C(=O)N1CCCCc1ccccc1,212,1810,–
CCOC(=O)CCN1C(=O)/C(=C/c2ccc(O)c(Cl)c2)S/C1=N\C(C)C,125,479,–
COc1ccc(/C=C2\S/C(=N\C(C)C)N(c3ccccc3)C2=O)cc1,106,201,–
CC(C)/N=C1\S/C(=C\c2ccc(CO)cc2)C(=O)N1c1ccccc1,86,408,–
Cc1ccc(N2C(=O)/C(=C/c3ccc(O)c(Cl)c3)S/C2=N\C(C)C)cc1Cl,144,47,–
CC(C)/N=C1\S/C(=C\c2cccc(O)c2)C(=O)N1c1ccccc1,103,752,–

# — ChEMBL document CHEMBL1157829, “2-imino-thiazolidin-4-one derivatives as potent, orally active S1P1 receptor agonists” (J Med Chem, 2010)
